The values that follow come from ChEMBL document CHEMBL4406867, “Synthesis and antidepressant effect of novel aralkyl piperazine and piperidine derivatives targeting SSRI/5-HT1A/5-HT7” (Bioorg Med Chem Lett, 2019).

Data set [1] can be described thus: Clearance in human liver microsomes at 1 uM in presence of NADPH generating system measured for 10 to 90 mins by LC-MS/MS analysis. It is filed as ADME, Microsome. The method in brief:
(§1)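 Human liver microsomes; metabolic stability as half-life (min) and clearance (μL/min/mg).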

A short description of data set [2]: Half life in human liver microsomes at 1 uM in presence of NADPH generating system measured for 10 to 90 mins by LC-MS/MS analysis. Type of data set: ADME, Microsome. A digest of the protocol: as §1
The target in data set [3] is Sodium-dependent serotonin transporter (Rattus norvegicus, UniProt P31652). Description: Inhibition of rat synaptosomes 5HT transporter assessed as reduction in [3H]serotonin reuptake incubated for 15 mins by scintillation counting method. Type of data set: subcellular.
Data set [4] in a line: Half life in rat liver microsomes at 1 uM in presence of NADPH generating system measured for 10 to 90 mins by LC-MS/MS analysis. It is filed as ADME, Microsome. A digest of the protocol:
(§2)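 Rat liver microsomes; stability expressed as t1/2 (min) and intrinsic clearance (μL/min/mg).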

Data set [5] has as its target T1, 5-hydroxytryptamine receptor 7 (Homo sapiens, UniProt P34969). The data set can be described thus: Displacement of [3H]-LSD from 5HT7 receptor (unknown origin) expressed in CHO cell membranes incubated for 120 mins by scintillation counting method.
Data set [6] is described as follows: Clearance in rat liver microsomes at 1 uM in presence of NADPH generating system measured for 10 to 90 mins by LC-MS/MS analysis. It is filed as ADME, Microsome. The method in brief:
as §2

The target of data set [7] is T2, 5-hydroxytryptamine receptor 1A (Homo sapiens, UniProt P08908).
T2 sequence (P08908 whole entry): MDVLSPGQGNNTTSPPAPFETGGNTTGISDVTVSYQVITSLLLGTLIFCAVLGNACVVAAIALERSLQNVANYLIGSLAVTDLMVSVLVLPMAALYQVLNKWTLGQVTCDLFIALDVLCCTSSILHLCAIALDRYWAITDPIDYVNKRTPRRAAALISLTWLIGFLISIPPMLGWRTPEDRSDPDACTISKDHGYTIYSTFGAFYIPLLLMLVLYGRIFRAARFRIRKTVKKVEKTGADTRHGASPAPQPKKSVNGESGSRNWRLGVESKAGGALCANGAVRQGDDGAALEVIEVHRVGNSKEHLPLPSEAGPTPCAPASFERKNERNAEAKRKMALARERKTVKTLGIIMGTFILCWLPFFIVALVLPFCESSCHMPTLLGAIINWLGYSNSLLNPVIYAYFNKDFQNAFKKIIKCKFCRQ
Description: Displacement of [3H]-8-OH-DPAT from 5HT1A receptor (unknown origin) expressed in HEK293 cells membranes incubated for 60 mins by scintillation counting method. It is filed as cell membranes.

In data set [8] the test system is Mus musculus. The data set can be described thus: Antidepressant activity in ICR mouse assessed as decrease in immobility time at 40 mg/kg, po administrated for daily for 7 days measured 1 hr post last dose by tail suspension test relative to control. Type of data set: functional. Also noted: scale not given: the % may be the effect or the level left. The method in brief: (§3)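 Male ICR mice given oral doses once daily for 7 days (10, 20, 40 mg/kg/day); immobility time recorded in tail suspension test versus control group.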

Data set [9] deals with T1, 5-hydroxytryptamine receptor 7. Description: Displacement of [3H]-LSD from 5HT7 receptor (unknown origin) expressed in CHO cell membranes at 10 uM incubated for 120 mins by scintillation counting method relative to control. The method in brief:
(§4)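 Single-concentration screen at 10 μM, reported as percent inhibition; 5-HT1A by [3H]-8-OH-DPAT displacement from HEK-293 membrane homogenates, 5-HT7 by [3H]-LSD displacement from CHO membrane homogenates, SERT by [3H]-5-HT uptake into rat brain synaptosomes.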

Data set [10] addresses T3, 5-hydroxytryptamine receptor 1A (Homo sapiens) (UniProt P08908).
T3 sequence (whole entry): T2 sequence (P08908 whole entry)
Description: Displacement of [3H]-8-OH-DPAT from 5HT1A receptor (unknown origin) expressed in HEK293 cells membranes at 10 uM incubated for 60 mins by scintillation counting method relative to control. Type of data set: cell membranes. A digest of the protocol:
as §4

In data set [11] the target is T2, 5-hydroxytryptamine receptor 1A. The data set can be described thus: Agonist activity at human recombinant 5HT1A receptor (unknown origin) stably expressed in CHO-K1 incubated for 30 mins by [35S]GTPgammaS binding assay. It is filed as functional.
Data set [12] concerns Mus musculus. The data set can be described thus: Antidepressant activity in ICR mouse assessed as decrease in immobility time at 40 mg/kg, po administrated for daily for 7 days measured 1 hr post last dose by forced swim test relative to control. It is filed as functional. Also noted: scale not given: the % may be the effect or the level left. The method in brief: (§5)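 Male ICR mice dosed orally once daily for 7 days at 10, 20 or 40 mg/kg/day; immobility time scored in forced swim test against vehicle group; n = 10 per group, mean ± SEM.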

For data set [13], the system named is Mus musculus. The data set can be described thus: Antidepressant activity in ICR mouse assessed as decrease in immobility time at 20 mg/kg, po administrated for daily for 7 days measured 1 hr post last dose by forced swim test relative to control. Further details: scale not given: the % may be the effect or the level left. Type of data set: functional. A digest of the protocol:
as §5

In data set [14] the test system is Mus musculus. The data set can be described thus: Antidepressant activity in ICR mouse assessed as decrease in immobility time at 20 mg/kg, po administrated for daily for 7 days measured 1 hr post last dose by tail suspension test relative to control. Also noted: scale not given: the % may be the effect or the level left. It is filed as functional. A digest of the protocol: as §3

In data set [15] the test system is Mus musculus. The data set can be described thus: Antidepressant activity in ICR mouse assessed as decrease in immobility time at 10 mg/kg, po administrated for daily for 7 days measured 1 hr post last dose by tail suspension test relative to control. It is filed as functional. Further details: scale not given: the % may be the effect or the level left. A digest of the protocol:
as §3

Data set [16] deals with Mus musculus. The data set can be described thus: Antidepressant activity in ICR mouse assessed as decrease in immobility time at 10 mg/kg, po administrated for daily for 7 days measured 1 hr post last dose by forced swim test relative to control. Type of data set: functional. Also noted: scale not given: the % may be the effect or the level left. The method in brief: as §5

Data set [17] addresses T1, 5-hydroxytryptamine receptor 7. It is filed as functional.
In data set [18] the test system is Mus musculus. Description: Antidepressant activity in orally dosed ICR mouse assessed as decrease in immobility time measured 1 hr post last dose by forced swim test. Type of data set: functional, organism-based. The method in brief:
as §5

Data set [19] deals with Mus musculus. The data set can be described thus: Antidepressant activity in orally dosed ICR mouse assessed as decrease in immobility time measured 1 hr post last dose by tail suspension test. Type of data set: functional, organism-based. The method in brief:
as §3

Data set [20] deals with Sodium-dependent serotonin transporter (Rattus norvegicus) (UniProt P31652). Description: Inhibition of rat synaptosomes 5HT transporter assessed as reduction in [3H]serotonin reuptake at 10 uM incubated for 15 mins by scintillation counting method relative to control. Type of data set: subcellular. The method in brief:
as §4

Chain of Sodium-dependent serotonin transporter (P31652 whole entry): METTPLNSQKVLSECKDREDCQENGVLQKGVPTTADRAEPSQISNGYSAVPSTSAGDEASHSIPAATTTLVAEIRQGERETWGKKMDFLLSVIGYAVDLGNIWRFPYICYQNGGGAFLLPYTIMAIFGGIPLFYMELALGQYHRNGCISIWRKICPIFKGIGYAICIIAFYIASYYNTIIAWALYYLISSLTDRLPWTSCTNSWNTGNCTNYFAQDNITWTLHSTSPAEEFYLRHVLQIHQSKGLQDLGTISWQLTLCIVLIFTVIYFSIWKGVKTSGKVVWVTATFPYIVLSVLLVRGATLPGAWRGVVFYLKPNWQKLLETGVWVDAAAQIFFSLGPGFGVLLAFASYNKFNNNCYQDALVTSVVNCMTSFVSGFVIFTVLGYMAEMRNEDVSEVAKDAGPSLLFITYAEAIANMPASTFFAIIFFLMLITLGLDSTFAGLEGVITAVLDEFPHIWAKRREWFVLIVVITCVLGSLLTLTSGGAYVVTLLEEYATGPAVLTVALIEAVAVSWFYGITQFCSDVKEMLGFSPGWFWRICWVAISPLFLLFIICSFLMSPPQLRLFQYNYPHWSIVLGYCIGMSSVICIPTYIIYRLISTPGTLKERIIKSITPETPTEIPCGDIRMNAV
Chain of Sodium-dependent serotonin transporter (Rattus norvegicus) (P31652 whole entry): as above
T1 sequence (P34969 whole entry): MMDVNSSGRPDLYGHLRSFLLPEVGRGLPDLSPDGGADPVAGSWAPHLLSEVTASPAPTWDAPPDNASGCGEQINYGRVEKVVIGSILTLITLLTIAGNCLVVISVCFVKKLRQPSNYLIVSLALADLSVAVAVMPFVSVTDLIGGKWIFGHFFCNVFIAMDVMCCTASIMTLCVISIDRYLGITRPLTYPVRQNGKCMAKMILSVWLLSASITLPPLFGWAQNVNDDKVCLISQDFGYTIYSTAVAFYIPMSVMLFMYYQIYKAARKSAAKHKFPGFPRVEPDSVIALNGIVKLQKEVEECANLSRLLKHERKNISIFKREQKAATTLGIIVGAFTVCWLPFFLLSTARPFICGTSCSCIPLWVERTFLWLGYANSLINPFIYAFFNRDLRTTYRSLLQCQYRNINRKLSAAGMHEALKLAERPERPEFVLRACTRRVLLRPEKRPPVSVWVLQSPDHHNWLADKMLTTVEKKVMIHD

On to `COc1ccc2c(c1)[C@]13CCCC[C@@H]1[C@H](C2)N(C)CC3` [DEXTROMETHORPHAN], for which the CLH in [1] was determined as 31 µL/min/mg. In data set [2], the half-life at 1 µM came to 44.7 min.

Take `Fc1ccc2[nH]cc(CCN3CCN(c4nsc5ccccc45)CC3)c2c1`: the IC50 in data set [3] was 23 nM. In addition, the half-life at 1 µM in data set [4] worked out at 3.1 min. Moreover, the Ki amounted to 0.99 nM in data set [5] and 1.6 nM in data set [7]. Further, in data set [6], the CLH turned out to be 452 µL/min/mg.

Take `Fc1ccc2[nH]cc(CCCN3CCN(c4nsc5ccccc45)CC3)c2c1`: the IC50 in [3] amounted to 1.1 nM. The half-life at 1 µM in data set [4] is 3.5 min. The Ki in data set [5] worked out at 2.2 nM; in data set [7], 1.6 nM. Besides, the CLH in [6] amounted to 397 µL/min/mg.

As to `Fc1ccc(N2CCN(CCCc3c[nH]c4ccc(F)cc34)CC2)c(-c2cn[nH]c2)c1`, the IC50 in [3] is 1.3 nM. Also, the half-life at 1 µM in [4] is 7.2 min. The Ki in data set [5] was determined as 0.9 nM; in data set [7], 6.3 nM. In data set [6], the CLH was found to be 192 µL/min/mg.

Turning to `N#Cc1ccc2[nH]cc(CCCCN3CCN(c4ccc5oc(C(N)=O)cc5c4)CC3)c2c1` [VILAZODONE], the CLH in [1] was 26 µL/min/mg; in [6], 48.6 µL/min/mg. Further, the Activity in data set [8] came to 60%. Besides, the half-life at 1 µM in [4] was 28.5 min; in [2], 53.3 min. In [5], this compound returned a Ki of 3900 nM.

On to `COc1ccc2[nH]c([S+]([O-])Cc3ncc(C)c(OC)c3C)nc2c1` (stereo not given) [OMEPRAZOLE], for which the CLH in data set [6] stood at 163 µL/min/mg.

On to `Fc1ccc(N2CCN(CCCc3c[nH]c4ccc(F)cc34)CC2)c(-c2ccsc2)c1`, for which the IC50 in data set [3] was determined as 4 nM. The half-life at 1 µM in [4] was determined as 24.5 min. The values for the Ki in data set [5] and in [7] were 2 nM and 8.4 nM, respectively. Also, the CLH in data set [6] was found to be 56.5 µL/min/mg.

For the compound `Fc1ccc2[nH]cc(CCCCN3CCN(c4nsc5ccccc45)CC3)c2c1`, the inhibition in [9] turned out to be 98.5%; in data set [10], 101%. For the same compound, the IC50 in data set [3] was 7.08 nM. Further, the half-life at 1 µM in [4] is 3.4 min. The CLH in [6] came out at 403 µL/min/mg.

In the case of `Fc1ccc(C2CCN(CCCc3c[nH]c4ccc(F)cc34)CC2)c(-c2ccccc2)c1`, the CLH came out at 27.8 µL/min/mg in data set [1] and 28.5 µL/min/mg in [6]. The EC50 in data set [11] was 1180 nM. Further, the Activity is given as 43% in data set [12]; 47% in data set [13]; 35% in data set [14]; 43% in data set [8]; 28% in [15]; 29% in data set [16]. Further, the Activity entry in data set [18] and in [19] was “Dose-dependent effect” in each case. The IC50 in data set [3] was determined as 14 nM; in data set [17], 650 nM. Besides, the half-life at 1 µM is 48.6 min in data set [4] and 49.9 min in data set [2].

As for `Cc1ccc(Sc2ccccc2N2CCNCC2)c(C)c1` [VORTIOXETINE], the CLH came out at 6.47 µL/min/mg in [1] and 153 µL/min/mg in data set [6]. The Activity in data set [12] was 35%. In data set [2], the half-life at 1 µM was 214 min.

As to `Fc1ccc(N2CCN(CCCc3c[nH]c4ccc(F)cc34)CC2)c(-c2cncnc2)c1`, the values for the inhibition in data set [9], in data set [20] and in data set [10] were 90.9%, 102% and 98.8%, respectively. Besides, in data set [4], the half-life at 1 µM came out at 6.6 min. In data set [6], the CLH was determined as 209 µL/min/mg.

Regarding `Fc1ccc2c(C3CCN(CCCc4c[nH]c5ccc(F)cc45)CC3)noc2c1`, the inhibition came out at 99.8% in data set [9] and 101% in data set [10]. Besides, the IC50 in [3] was 0.92 nM. The half-life at 1 µM in data set [4] was found to be 4.6 min. The CLH in data set [6] came to 301 µL/min/mg.

`Fc1ccc(N2CCN(CCCc3c[nH]c4ccc(F)cc34)CC2)c(-c2cccnc2)c1`: the inhibition in data set [9] was determined as 100%; in data set [20], 104%; in data set [10] it was 99.1%. The half-life at 1 µM in data set [4] turned out to be 5.8 min. Also, in data set [6], the CLH is 240 µL/min/mg.

In the case of `Fc1ccc(N2CCN(CCCc3c[nH]c4ccc(F)cc34)CC2)c(-c2cc[nH]c2)c1`, the inhibition in [9] was found to be 99.1%; in data set [20], 78.9%; in data set [10] it was 97.4%.

Consider `Fc1ccc(N2CCN(CCCc3c[nH]c4ccc(F)cc34)CC2)c(-c2cccs2)c1`, for which the IC50 in data set [3] was 21 nM. For the same compound, the values for the Ki in data set [5] and in [7] were 11 nM and 38 nM, respectively.

With `Cn1cc(-c2cc(F)ccc2N2CCN(CCCc3c[nH]c4ccc(F)cc34)CC2)cn1`, the IC50 in [3] was 2.7 nM. Further, the half-life at 1 µM in data set [4] is 9.5 min. The CLH in data set [6] came to 146 µL/min/mg.

Turning to `Fc1ccc(C2CCN(CCCc3c[nH]c4ccc(F)cc34)CC2)c(-c2ccsc2)c1`, the IC50 in [3] amounted to 14 nM. The half-life at 1 µM in [4] stood at 18.3 min. Moreover, the CLH in [6] is 75.6 µL/min/mg.

On to `Fc1ccc(N2CCN(CCCc3c[nH]c4ccc(F)cc34)CC2)c(-c2ccoc2)c1`, for which the IC50 in data set [3] worked out at 3 nM. The half-life at 1 µM in [4] stood at 10.3 min. Further, the figures for the Ki in data set [5] and in data set [7] were 11 nM and 15 nM, respectively. In addition, the CLH in data set [6] is 134 µL/min/mg.
